High-throughput results deposited in PubChem by several laboratories.
TNAP inh hi DEA – human TNAP enzyme inhibitors, primary screen, biochemical, luminescent, high phosphate acceptor level, uHTS; purified TNAP, CDP-star luminescence, 1 M DEA; inhibition, % at 20 µM; 0.03% of 200,000 active;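 active = over 50% inhibition of tissue-nonspecific alkaline phosphatase at 20 µM in the single-dose screen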;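 also: plate controls were DMSO wells for no effect and EDTA-quenched wells as full inhibition for full effect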
Target sequence (P05186 whole entry, looked up): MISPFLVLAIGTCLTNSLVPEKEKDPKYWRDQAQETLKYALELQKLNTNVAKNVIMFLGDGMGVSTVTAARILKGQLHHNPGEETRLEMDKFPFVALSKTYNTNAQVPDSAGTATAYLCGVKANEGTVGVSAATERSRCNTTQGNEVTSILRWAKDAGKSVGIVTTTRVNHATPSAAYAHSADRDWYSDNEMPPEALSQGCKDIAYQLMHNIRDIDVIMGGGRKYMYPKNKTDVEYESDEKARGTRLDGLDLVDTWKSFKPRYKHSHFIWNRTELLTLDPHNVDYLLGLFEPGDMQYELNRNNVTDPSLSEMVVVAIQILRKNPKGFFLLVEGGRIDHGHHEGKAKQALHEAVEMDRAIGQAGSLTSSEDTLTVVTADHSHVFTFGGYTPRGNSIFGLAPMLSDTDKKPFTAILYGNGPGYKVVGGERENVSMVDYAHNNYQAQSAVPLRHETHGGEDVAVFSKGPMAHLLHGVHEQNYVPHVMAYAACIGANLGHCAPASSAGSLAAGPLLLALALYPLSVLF
TNAP inh no acc – human TNAP enzyme inhibitors, primary screen, biochemical, luminescent, no phosphate acceptor, uHTS | Alkaline phosphatase, tissue-nonspecific isozyme (Homo sapiens), P05186 | purified TNAP, CDP-star luminescence, 30 min | inhibition, % at 20 µM | 0.26% of 200,000 active | AID 1012, 2008;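 active = tissue-nonspecific alkaline phosphatase inhibition above about 50% at 20 µM in the single-dose screen, limit read from the data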;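 also: 0% = DMSO negative control and 100% = EDTA positive control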
L929 necroptosis – inhibitors of zVAD-triggered necroptosis, primary screen, L929 cells; AID 1377, 2008; L929 zVAD necroptosis rescue, ATP luminescence, 24 h; with zVAD 60 µM; viability rescue, % at 10 µM; 0.38% of 220,000 active;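 active = activation, scaled between plate controls, above about 75%, limit read from the data; inactive = activation under that limit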;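 also: 0% = zVAD with DMSO and 100% = DMSO alone without zVAD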
TNAP act hiacc – TNAP activators at high phosphate acceptor level, primary screen, biochemical, luminescence, uHTS | Alkaline phosphatase, tissue-nonspecific isozyme (Homo sapiens), P05186 | purified TNAP, CDP-star luminescence, 1 M DEA, 30 min; stronger effect = higher value; 0 = EDTA background, 1 = DMSO-only activity | activation factor at 20 µM | 200,000 tested, under 10 active;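 active = activation factor at least 2 at 20 µM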
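Control set: EDTA negative control, DMSO positive control / Assay system: human TNAP / Quantity: TNAP 1/800 final / Evaluation: TNAP activation factor scaled between EDTA and DMSO control wells / Measured by: luminescent substrate turnover signal / Compound dosing: one dose, 20 µM / Times: 30 min enzyme reaction at room temperature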
TNF death inh – inhibitors of TNF-alpha triggered necroptosis, primary screen, cell-based, Jurkat FADD-/-, single concentration; activation (protection from cell death), % at 10 µM; Jurkat FADD-/- TNF necroptosis rescue, ATP luminescence, 24 h; 0 = TNF only, 100 = no-TNF cells; 0.068% of 220,000 active; AID 463075, 2010;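 active = activation, meaning protection from cell death, of at least 50% relative to plate controls; inactive = activation below 50%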;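 also: necroptosis triggered by 40 ng/mL TNF-alpha added together with compound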
SDO1 yeast rescue – growth rescue of sdo1-depleted yeast, primary screen, S. cerevisiae, bone marrow failure model; 0.21% of 140,000 active; S. cerevisiae sdo1-depleted JHY4D growth rescue, OD600 30 h; stronger effect = higher value; pdr5 snq2 efflux-pump mutant strain; z-score at 10 µM; AID 817, 2007;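 active = z-score above 3 at both the 24 hr and the 30 hr optical density reads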;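 also: z-score against mean and SD of all compound wells on the same plate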
SDO1 rescue DR – SDO1-depleted yeast growth rescue, concentration-response, diseases of bone marrow failure, JHY4D, OD600 | shares compounds with SDO1 yeast rescue | S. cerevisiae JHY4D (SDO1-depleted) growth rescue, 30 h; stronger effect = higher value; efflux-deficient strain, SNQ2 and PDR5 mutated | OD recovery (test concentration not listed) | 44% of 440 active;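 active = yeast growth recovered at 30 hours, either rising with dose fitted slope above 0.001 or with average optical density gain above 0.07, some results past the limit were not filed as active; inactive = growth falling with dose or no effect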;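 also: gain in OD600 from 0 h to 30 h averaged across all seven doses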
The depositor's hits bear a star; . = no result shown. An excerpt weighted towards active compounds, which were near 0.81% of everything screened.

SMILES	TNAP inh hi DEA	TNAP inh no acc	L929 necroptosis	TNAP act hiacc	TNF death inh	SDO1 yeast rescue	SDO1 rescue DR
CCCCNC(=O)C1CCN(c2nc(OC)nc(OC)n2)CC1	-1.3	-7.4	-0.2	1	0.7	0.59	.
CSc1nc(N)nc(SCC(=O)c2ccc(C)cc2)c1C#N	-6.1	-7.9	0.1	1.1	-4.6	1.33	0.0762*
Cc1cc(C)nc(Nc2ncc(O)n2-c2ccc(C)c(Cl)c2)n1	-4.3	-18.8	-0.5	1	-1.4	0.68	.
CCN(CC)S(=O)(=O)c1ccc(NC2c3ncccc3C(=O)N2Cc2ccccc2)cc1 (stereo unspecified)	-3.4	-7.9	-0.4	1	0.9	10.3*	0.0356
CCCCc1nnc(NC(=O)CSc2nc(=O)cc(N)n2-c2cccc(C)c2)s1	-6.2	21.2	0.7	1.1	1.5	-1.17	.
CCCC(=O)n1nc(-c2cccnc2)nc1N	-4.7	1.7	-0.1	1	-0.9	0.75	.
C=CCn1c(SCc2ccccc2Cl)nnc1-c1sc2nc(C)cc(C)c2c1N	.	.	2.1	.	0.2	.	.
O=C(N/C(=C\c1ccc(Br)cc1)C(=O)N1CCCC1)c1ccccc1F	-1.0	1.5	-1.1	1	-0.8	.	.
COc1ccccc1OC(C)C(=O)O (stereo unspecified)	-4.2	-9.8	-0.1	1	-0.1	5.15*	0.0676
Cn1c(SCC(=O)NCc2ccc(F)cc2)nc2c([nH]c3ccccc32)c1=O	-0.8	-0.3	0.8	1	-0.1	.	.
O=C(c1cccc(F)c1)N1CCCC(C(=O)N2CCCC2)C1 (stereo unspecified)	-6.1	-9.1	1.6	1.1	0.4	0.13	0.0832*
COc1ccc(C(=O)N2CCCC(C(=O)N3CCCCCC3)C2)cc1 (stereo unspecified)	-4.6	2.6	-0.7	1	2.0	4.18*	0.0638
Cc1ccc(C(=O)NCC(=O)OCC(=O)c2ccc3c(c2)OCCO3)cc1C	1.1	-13.6	-0.5	1	-0.5	3.06*	0.0571
Cc1[nH]c2ccccc2c1C(=O)C(=O)NCCOc1ccccc1	3.4	-3.2	1.4	1	1.2	.	.
Cc1ccc(Cn2c(Sc3nccc(C)n3)nc3c2c(=O)[nH]c(=O)n3C)cc1	-6.9	3.9	0.3	1.1	-1.1	1.61	0.0943*
O=C(COc1ccccc1C(=O)N/N=C\c1ccc(O)c(O)c1)N/N=C/c1ccc(O)c(O)c1	59.9*	92.4*	0.4	0.4	-9.6	2.28	0.0464
COc1ccc(CCNC(=O)c2cc(-c3cc(C)ccc3O)n[nH]2)cc1OC	-10.8	-93.6	0.3	1.1	-18.7	0.48	.
CC1=NN(c2ccccc2)C(=O)/C1=C\C=C\c1ccccc1	.	.	3.9	.	-26.7	.	.
O=C(O)[C@@H]1Cc2ccccc2N1	.	.	0.4	.	-4.9	.	.
O=C(Nc1cc([N+](=O)[O-])ccc1Cl)C(Sc1ccccc1)c1ccccc1 (stereo unspecified)	-1.5	-11.5	1.1	1	0.9	11.2*	0.0594
O=C(COC(=O)c1ccc2c(c1)OCO2)Nc1nc(-c2ccccc2)cs1	-4.9	-6.3	-0.3	1	0.8	.	.
Cc1cc(C)nc(Nc2ncc(O)n2-c2ccc(C)c(C)c2)n1	-6.3	2.1	-0.5	1.1	-0.2	5.87*	0.0769*
Cc1cc(C)c(-c2csc(NC(=O)COC(=O)c3ccc4c(c3)OCO4)n2)c(C)c1	-5.4	-7.2	1.4	1.1	-3.8	0.97	0.0538
O=C(NCCO)c1nc(NCCO)c2ccccc2n1	-4.4	-3.5	0.0	1	-0.9	5.58*	0.0311
